# PME-1 primary: blocks human protein phosphatase methylesterase 1; recombinant PME-1, FP-Rh probe fluorescence polarization; inhibition, % at 5.9 µM; hit rate 0.53% among 320,000; AID 2130;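 active means inhibition above the campaign mean of all compounds plus 3 SD, cut at about 26% in these data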;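 further: competitive labeling of PME-1 active site by serine hydrolase directed probe; 0% = PME-1 with DMSO and 100% = wells lacking PME-1 enzyme; inhibitors block probe labeling so polarization falls and inhibition rises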
# LYPLA1 counter: LYPLA1 (human) inhibition in PME1 counter-screen. O75608. recombinant LYPLA1, FP-Rh probe fluorescence polarization. inhibition, % at 5.9 µM. hit rate 0.16% among 320,000. AID 2174;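 active means inhibition above the mean of all tested compounds plus 3 SD, set per campaign, cut at about 14% in these data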;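 further: inhibitors block serine hydrolase probe labeling of LYPLA1 so polarization falls; 0% = enzyme with DMSO and 100% = wells lacking LYPLA1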
# Target sequence (O75608 whole entry, looked up): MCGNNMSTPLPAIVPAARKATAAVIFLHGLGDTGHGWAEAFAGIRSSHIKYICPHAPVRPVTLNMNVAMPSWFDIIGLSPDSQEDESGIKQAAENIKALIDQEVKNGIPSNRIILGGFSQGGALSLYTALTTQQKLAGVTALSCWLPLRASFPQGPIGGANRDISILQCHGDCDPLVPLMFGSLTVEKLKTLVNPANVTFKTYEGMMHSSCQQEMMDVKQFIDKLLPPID
# Fam108B counter: Fam108B inhibition, counter-screen for RBBP9 inhibitors. recombinant Fam108B, FP-Rh probe fluorescence polarization. hit rate 0.33% among 300,000. inhibition, % at 9.51 µM. AID 1947;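 active means inhibition above the screen mean inhibition plus 3 SD, computed separately per campaign, cut at about 18% in these data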;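 further: inhibitors lower polarization as less probe binds the enzyme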
# RBBP9 inhibitor: human RBBP9 hydrolase inhibition | O75884 | recombinant RBBP9, FP-Rh probe fluorescence polarization | inhibition, % at 7.94 µM | hit rate 0.2% among 220,000 | AID 1515;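 active means inhibition above the campaign mean of all tested compounds plus 3 SD, cut at about 14% in these data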;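 further: plate controls were DMSO wells with RBBP9 for no effect and wells lacking RBBP9 protein for full effect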
# Target sequence (O75884 whole entry, looked up): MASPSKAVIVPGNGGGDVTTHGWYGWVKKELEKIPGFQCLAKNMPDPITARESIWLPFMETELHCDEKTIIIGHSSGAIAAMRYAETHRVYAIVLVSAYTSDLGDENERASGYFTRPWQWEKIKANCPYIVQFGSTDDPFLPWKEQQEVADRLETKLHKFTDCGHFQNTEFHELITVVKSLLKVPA
#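 Material: RBBP9 protein. Amount: RBBP9 at 2.5 µM in dispensed solution, before mixing. Schedule: 30 min then 45 min, 25 °C. Medium: Tris buffer pH 8.0, NaCl, Pluronic. Measured by: fluorescence polarization. Measure: percent inhibition from mP, scaled between DMSO and no-protein wells. Replication: one well per compound.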
# PAD4 inh: blocks human protein arginine deiminase 4; hit rate 0.41% among 330,000; recombinant PAD4, RCA probe fluorescence polarization; inhibition, % at 6.36 µM;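 active means percent inhibition above a cutoff equal to the mean of all tested compounds plus 3 SD, cut at about 15% in these data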;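 further: 0% = PAD4 with RCA probe and DMSO and 100% = probe without PAD4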
# LYPLA2 counter: counter-screen for PME1 inhibitors: inhibitors of human LYPLA2 | O95372 | inhibition, % at 5.9 µM | hit rate 0.38% among 320,000 | recombinant LYPLA2, FP-Rh probe fluorescence polarization;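 active means inhibition above the screen-wide mean plus 3 SD, limit set per campaign, cut at about 26% in these data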;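 further: 0% = LYPLA2 with DMSO and 100% = wells lacking LYPLA2 enzyme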
# Target sequence (O95372 whole entry, looked up): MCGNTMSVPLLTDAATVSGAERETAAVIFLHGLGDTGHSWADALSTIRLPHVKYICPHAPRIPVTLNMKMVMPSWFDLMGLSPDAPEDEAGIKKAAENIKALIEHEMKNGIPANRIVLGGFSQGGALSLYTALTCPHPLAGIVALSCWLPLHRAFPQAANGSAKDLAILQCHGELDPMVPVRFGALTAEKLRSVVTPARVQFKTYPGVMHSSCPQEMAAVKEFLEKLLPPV
# PAD4 FP conf: confirmation of human PAD4 inhibitors. shares compounds with PAD4 inh. recombinant PAD4, RCA probe fluorescence polarization. inhibition, % at 6.36 µM. hit rate 28% among 1,200;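 active means mean inhibition across replicates above the hit cutoff set by the earlier primary screen, cut at about 15% in these data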;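 further: inhibitors block active-site labeling by the probe so polarization falls; 0% = PAD4 with probe and DMSO and 100% = probe without PAD4 enzyme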
# Numbers without * were called inactive; · = no result given. A selection: hits, their analogues and other compounds. The true share with any hit is near 1.3%.
SMILES,PME-1 primary,LYPLA1 counter,Fam108B counter,RBBP9 inhibitor,PAD4 inh,LYPLA2 counter,PAD4 FP conf
CC(C)(C)c1ccc(OCCCNC2CCCC2)cc1,0.1,2.4,-7.1,-4.8,-2.9,-5.7,·
C=CCN(C(=O)c1csnn1)C(C(=O)NCc1ccc(F)cc1)c1ccccc1 (configuration not stated),0.5,0.2,1.5,·,-3.9,-2.3,·
Cn1c(/C(C#N)=C/c2ccc(-c3ccc(S(N)(=O)=O)cc3)o2)nc2ccccc21,5.4,11.4,2.3,-13.1,27.7*,7.8,20.8*
CCCCCCCCCCSc1n[nH]c(N)n1,1.8,0.5,-0.2,-2.4,-6.4,10.1,·
CC(=O)Oc1ccc(/C=C2/C(=O)N(c3ccccc3)N=C2C)cc1,3.2,3.0,7.3,·,54.0*,4.5,-0.2
CC1CCCN(C(=O)CSc2nnc3ccccn23)C1 (configuration not stated),1.9,2.8,·,·,-5.2,-2.8,·
O=C(O)c1cccc(-n2sc3ccccc3c2=O)c1,-0.3,-0.6,·,·,56.1*,6.1,46.3*
COc1ccc(/C=N/NC(=O)c2ccc3nc[nH]c3c2)c(OC)c1,0.7,0.5,0.0,·,-1.4,4.8,·
Cc1ccc(NC(=S)N2CCSC2c2cccs2)cc1 (configuration not stated),8.8,0.0,0.4,-4.5,-1.3,2.4,·
O=S(=O)(/N=C(/Nc1cccc2ccccc12)c1ccccc1)c1ccc(Br)cc1,-2.1,-6.2,-15.2,·,0.4,-12.0,·
CC(C)(C)N(Cc1ccccc1)C(=O)c1cccs1,-1.9,3.4,-0.6,·,2.0,3.1,·
Cc1ccc(-n2nc(C)c3c2OC(N)=C(C#N)C3c2cccs2)cc1 (configuration not stated),-1.3,-1.0,2.6,-5.7,41.1*,-6.9,7.0
Cc1ccc2c(c1)cc(CN(Cc1cccs1)C(=O)c1ccco1)c1nnnn12,-2.7,-4.4,1.9,-8.4,29.7*,-0.4,0.2
O=C(CCNS(=O)(=O)c1cccc(C(F)(F)F)c1)NCc1ccco1,·,·,·,·,27.1*,·,-0.6
COc1ccc(OCCCC(=O)N2CCN(S(=O)(=O)c3cccc(F)c3)CC2)cc1,-3.6,0.7,1.6,·,32.9*,1.8,-8.5
CCc1nnc(N/N=C/c2c(F)cccc2Cl)n1N,-2.8,-0.2,3.4,·,37.3*,5.5,2.3
C=CCn1c2ccccc2c2nnc(SCCN3CCOCC3)nc21,2.7,-1.6,-3.6,·,-0.9,-3.4,·
CCc1nnc(N/N=C/c2c(C)[nH]c3ccccc23)n1N,4.5,0.7,-3.5,0.2,30.4*,-2.3,6.6
O=C(OCn1ncc(Br)c(Br)c1=O)c1ccccc1Cl,-4.7,-4.2,0.6,-8.8,34.3*,-5.6,31.5*
CCOC(=O)C1CCN(C(=O)Nc2ccc(OC(F)(F)F)cc2)CC1,5.2,-0.5,6.0,-6.1,0.2,3.3,·
O=C(COC(=O)C1CC2C=CC1C2)NCc1ccccc1Cl (configuration not stated),-1.6,5.6,1.6,-12.6,-2.4,6.8,·
CCN(CCO)c1ccc(NC(=S)Nc2cccc(S(=O)(=O)N(C)C)c2)cc1,1.4,0.4,1.2,3.9,40.0*,-3.7,-1.3
CC1CN(C(=S)Nc2ccc(Cl)cc2)CC(C)O1 (configuration not stated),-1.0,4.2,-3.0,·,-5.7,6.1,·
CC1=C(C(=O)N2CCCC(N3CCN(c4cccc(C(F)(F)F)c4)CC3)C2)OCCO1 (configuration not stated),-0.2,-0.1,-1.8,·,-0.7,7.2,·
CCC(CO)Oc1cc(NCc2ccccc2)c2ncn(C(C)C)c2c1 (configuration not stated),·,·,·,·,-9.8,·,·
SMILES,PME-1 primary,LYPLA1 counter,Fam108B counter,RBBP9 inhibitor,PAD4 inh,LYPLA2 counter,PAD4 FP conf
Cc1ccc(C)c(Oc2coc3cc(OC(=O)c4cccs4)ccc3c2=O)c1,-9.0,-2.6,-8.8,-6.4,-2.5,21.6,·
C/C(=N\NC(=O)c1c(Cl)cnn1C)c1ccc(NC(=O)c2ccncc2)cc1,-6.8,-3.2,-1.1,8.5,2.5,-0.1,·
C#CCn1c(=NC(=O)CSC(C)=O)sc2cc(F)ccc21,4.5,0.8,8.4,-1.1,-1.6,6.7,·
O=c1c2cc(F)ccc2sn1-c1ccccc1,-1.7,1.7,·,·,40.5*,1.6,36.2*
CC(=O)c1c2c3c(c(Br)ccc3n(C)c1=O)C(=O)c1ccccc1-2,11.9,2.6,12.1,·,19.7*,3.2,7.6
COc1cc(OC)cc(C(=O)NNC(=O)CN2C(=O)NC(C)(c3ccccc3)C2=O)c1 (configuration not stated),-0.8,0.8,-0.4,·,-6.0,-4.4,·
COc1ccc(OC)c(/C=N/Nc2nncn2/N=C/c2cc(OC)ccc2OC)c1,3.3,1.4,7.4,-4.8,21.2*,-3.1,4.3
CC(C)CC(=O)N=C1SC2CS(=O)(=O)CC2N1Cc1ccccc1Cl (configuration not stated),5.2,-0.4,0.1,-16.7,3.0,-1.7,·
Cc1nnc(N/N=C/c2cc(C)n(-c3ccc(F)cc3)c2C)n1N,2.0,-2.1,1.4,-7.6,29.0*,1.5,-0.8
CC(=O)Nc1ccc(S(=O)(=O)/N=C2\C(=O)c3ccccc3C([O-])=C2n2cc[n+](-c3ccccn3)c2)cc1,2.9,2.2,9.2,-1.7,31.8*,8.2,1.6
Cc1ccc(OCCCNC2CCCC2)cc1,-0.2,-1.9,0.0,-6.0,16.9*,-1.6,4.8
Cc1ccc(N(C(=O)c2csnn2)C(C(=O)NC2CCCC2)c2cccnc2)c(C)c1 (configuration not stated),5.7,0.1,1.3,·,2.4,-5.3,·
Cc1nnc(N/N=C/c2ccccc2O)n1N,5.5,0.4,4.2,-9.3,41.4*,3.4,0.6
O=[N+]([O-])c1c(Nc2ccccn2)cc(Cl)c2nonc12,15.4,-0.6,-12.6,11.0,49.3*,4.5,-113.9
COCCOC(=O)C(C#N)c1nc2ccccc2nc1N1CCCC1 (configuration not stated),1.2,-2.5,-5.6,-3.3,18.1*,-4.6,9.1
CCOc1cccc(/C=N/NC(=O)c2cc(C3CC3)[nH]n2)c1O,-15.5,0.0,1.3,·,2.7,-4.3,·
COc1cc(OC)c(OC)cc1/C=N/NC(=O)c1ccc2nc[nH]c2c1,-3.9,-1.8,-1.8,3.5,16.5*,2.1,0.6
COc1ccc(-c2cc(=O)n(CCC#N)[nH]2)cc1,-0.1,2.1,2.3,-6.7,69.7*,0.1,2.1
CSc1nc(N)c(C#N)c(-c2ccc(Cl)cc2)c1C#N,-27.3,-12.7,-33.9,-8.4,5.1,-35.1,·
Cc1ccc(NC(=O)c2ccc3c(c2)OCCO3)nc1,-12.8,-4.4,-0.8,·,15.8*,-8.9,11.6

# Bioassay records: PubChem BioAssay, The Scripps Research Institute Molecular Screening Center
